The results in this text go back to ChEMBL document CHEMBL4028909, “Discovery of an Orally Bioavailable Benzofuran Analogue That Serves as a β-Amyloid Aggregation Inhibitor for the Potential Treatment of Alzheimer's Disease” (J Med Chem, 2018).

The assay deals with Amyloid-beta precursor protein (Homo sapiens) (UniProt P05067). Put plainly: Induction of HFIP-pretreated amyloid beta (1 to 42) (unknown origin) disaggregation after 48 hrs by silver staining-based SDS-PAGE analysis. The method in brief:
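Aβ aggregates were incubated with compound for 48 h, with congo red as positive control. Size distribution (monomer, dimer, trimer, high-molecular-weight species) was analysed by SDS-PAGE with silver staining at the start and at the end of incubation.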

Molecules are shown by their SMILES. Active and inactive are the calls of the source. No cut-off for these calls is given here.

Amyloid-beta precursor protein (Homo sapiens), sequence (P05067 whole entry): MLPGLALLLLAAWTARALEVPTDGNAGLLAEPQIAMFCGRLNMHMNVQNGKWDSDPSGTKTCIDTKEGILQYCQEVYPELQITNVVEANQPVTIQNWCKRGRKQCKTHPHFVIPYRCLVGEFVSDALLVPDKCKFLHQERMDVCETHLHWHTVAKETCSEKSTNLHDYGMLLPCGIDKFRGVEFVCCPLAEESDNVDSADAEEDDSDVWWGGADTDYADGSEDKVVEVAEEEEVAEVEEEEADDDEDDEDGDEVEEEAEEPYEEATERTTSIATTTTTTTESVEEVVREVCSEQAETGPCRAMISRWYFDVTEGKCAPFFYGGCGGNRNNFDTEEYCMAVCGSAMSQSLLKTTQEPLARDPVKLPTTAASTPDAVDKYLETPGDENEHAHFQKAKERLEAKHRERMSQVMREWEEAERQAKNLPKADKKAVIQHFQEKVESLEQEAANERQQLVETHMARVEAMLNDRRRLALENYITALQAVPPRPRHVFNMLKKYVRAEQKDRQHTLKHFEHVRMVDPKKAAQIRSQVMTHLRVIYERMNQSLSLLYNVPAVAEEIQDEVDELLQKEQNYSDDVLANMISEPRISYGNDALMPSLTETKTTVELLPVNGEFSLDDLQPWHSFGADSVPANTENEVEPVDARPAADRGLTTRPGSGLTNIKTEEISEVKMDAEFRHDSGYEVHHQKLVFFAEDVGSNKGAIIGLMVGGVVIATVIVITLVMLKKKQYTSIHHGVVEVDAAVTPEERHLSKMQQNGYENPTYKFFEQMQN

Consider `Nc1c(/N=N/c2ccc(-c3ccc(/N=N/c4cc(S(=O)(=O)O)c5ccccc5c4N)cc3)cc2)cc(S(=O)(=O)O)c2ccccc12`, for which the result was Active.
